Results as given in ChEMBL document CHEMBL1641445, “Synthesis, antiprotozoal, antimicrobial, β-hematin inhibition, cytotoxicity and methemoglobin (MetHb) formation activities of bis(8-aminoquinolines)” (Bioorg Med Chem, 2011).
Calls of active or inactive are those of the source. The rule behind the calls is not given here.

Tests used:
Nakaseomyces glabratus = experiment: Antifungal activity against Candida glabrata at 20 ug/ml; type: functional, organism-based
Staphylococcus aureus [1] = experiment: Antibacterial activity against methicillin-resistant Staphylococcus aureus ATCC 43300 at 20 ug/ml by CLSI method; type: functional, organism-based
In short: (§1)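 Broth dilution method (NCCLS M7-A5). […] MIC is the lowest concentration allowing no detectable growth. MBC is the lowest concentration killing the organism. Highest test concentration was 20 µg/mL.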

Leishmania donovani = experiment: Antileishmanial activity against promastigotes of Leishmania donovani by alamar blue assay; type: functional, organism-based; details: for IC50: read-out: IC50
Aspergillus fumigatus = experiment: Antifungal activity against Aspergillus fumigatus ATCC 90906 at 20 ug/ml; type: functional, organism-based
Cryptococcus neoformans = experiment: Antifungal activity against Cryptococcus neoformans ATCC 90113; type: functional, organism-based
[2] = Hematotoxicity against RBC assessed as formation of methemoglobin at 20 ug/ml relative to control; type: cell-based; details: erythrocyte
In short: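 Metabolism-linked methemoglobin toxicity in vitro. Percent MetHb formation was determined at 20 µg/mL of compound relative to vehicle control.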

Vero = experiment: Cytotoxicity against african green monkey Vero cells up to 10 ug/ml by neutral red assay; type: cell-based; details: chlorocebus sabaeus
In short: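 Vero (monkey kidney) cells were exposed up to a highest concentration of 10 µg/mL. Viability was read by neutral red uptake.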

[3] = tested on: Mycobacterium intracellulare; experiment: Antibacterial activity against Mycobacterium intracellular ATCC 23068 at 20 ug/ml by CLSI method; type: functional, organism-based
Staphylococcus aureus [4] = experiment: Antibacterial activity against methicillin-resistant Staphylococcus aureus ATCC 43300 by CLSI method; type: functional, organism-based; in short: as §1
Candida albicans [5] = experiment: Antifungal activity against Candida albicans ATCC 90028 at 20 ug/ml; type: functional, organism-based
Pichia kudriavzevii = experiment: Antifungal activity against Candida krusei at 20 ug/ml; type: functional, organism-based
[6] = Inhibition of beta-hematin formation; type: functional
Plasmodium berghei [7] = experiment: Antimalarial activity against Plasmodium berghei infected in mouse assessed as negative parasitemia level at 10 mg/kg, po qd for 4 days measured up to 7 days; type: functional, organism-based; parameters: dose 10 mg/kg
In short: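 Mice infected with P. berghei (sensitive strain), 6 per group, dosed orally at 10–100 mg/kg/day × 4. Suppression meant negative parasitemia in all treated animals up to D+7. Survivors were counted at D+60.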

[8] = tested on: Mycobacterium intracellulare; experiment: Antibacterial activity against Mycobacterium intracellular ATCC 23068 by CLSI method; type: functional, organism-based
Plasmodium berghei [9] = experiment: Antimalarial activity against Plasmodium berghei infected in mouse assessed as complete elimination of malaria parasites from animals at 25 mg/kg, po qd for 4 days measured up to 60 days; type: functional, organism-based; parameters: dose 25 mg/kg
In short: (§2)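 Rodent P. berghei (sensitive strain) blood-schizontocidal model, 6 mice per group. Compounds were given orally once daily for 4 days at 10, 25, 50 or 100 mg/kg/day. Cure meant complete parasite elimination with survival to day D+60.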

Plasmodium berghei [10] = experiment: Antimalarial activity against Plasmodium berghei infected in mouse assessed as complete elimination of malaria parasites from animals at 50 mg/kg, po qd for 4 days measured up to 60 days; type: functional, organism-based; parameters: dose 50 mg/kg; in short: as §2
Plasmodium berghei [11] = experiment: Antimalarial activity against Plasmodium berghei infected in mouse assessed as complete elimination of malaria parasites from animals at 100 mg/kg, po qd for 4 days measured up to 60 days; type: functional, organism-based; parameters: dose 100 mg/kg; in short: as §2
Plasmodium falciparum [12] = experiment: Antimalarial activity against chloroquine-sensitive Plasmodium falciparum D6 by LDH assay; type: functional, organism-based
In short: (§3)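 Antiplasmodial activity was measured in vitro against P. falciparum blood-stage cultures. Read-out was parasite lactate dehydrogenase (LDH) activity, with IC50 values expressed in µg/mL. The same protocol was used for the D6 and W2 strains.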

Plasmodium falciparum [13] = experiment: Antimalarial activity against chloroquine-resistant Plasmodium falciparum W2 by LDH assay; type: functional, organism-based; details: Plasmodium falciparum, W2; read-out: IC50; in short: as §3
Candida albicans [14] = experiment: Antifungal activity against Candida albicans ATCC 90028; type: functional, organism-based
[15] = Plasmodium falciparum, D6, read-out: IC50

SMILES | Activity (Nakaseomyces glabratus) | MBC (Staphylococcus aureus [1]) | IC90 (Leishmania donovani; Leishmania donovani) | IC50 (Leishmania donovani; Leishmania donovani) | Activity (Aspergillus fumigatus) | IC50 (Cryptococcus neoformans) | MIC (Cryptococcus neoformans) | Methemoglobin formation [2] | Activity (Vero) | MBC [3] | MIC [3] | IC50 (Staphylococcus aureus [4]) | MIC (Staphylococcus aureus [4]) | MFC (Candida albicans [5]) | MIC (Candida albicans [5]) | Activity (Pichia kudriavzevii) | IC50 [6] | IC50 [8] | Activity (Plasmodium berghei [11]) | IC50 (Plasmodium falciparum [12]; [15]) | also measured
COc1cc(NC(C)CCCNC(=O)N[C@H](CCCCN)C(=O)NCCCC(C)Nc2cc(OC)cc3cccnc23)c2ncccc2c1.Cl (stereo partly specified) | inactive | inactive | 36 µg/mL | 18.5 µg/mL | inactive | 10 µg/mL | 20 µg/mL | 2.8% | Non-toxic | inactive | inactive | 10 µg/mL | 20 µg/mL | inactive | inactive | inactive | 162 µM | – | – | – | MFC (Cryptococcus neoformans): 20 µg/mL; IC50 [3]: Not Active; IC50 (Candida albicans [5]): Not Active
COc1cc(NC(C)CCCNC(=O)CC[C@H](N)C(=O)NCCCC(C)Nc2cc(OC)cc3cccnc23)c2ncccc2c1.Cl (stereo partly specified) | inactive | inactive | 35 µg/mL | 16 µg/mL | inactive | 15 µg/mL | 20 µg/mL | 13.35% | Non-toxic | inactive | – | 15 µg/mL | 20 µg/mL | inactive | inactive | inactive | 85 µM | 15 µg/mL | Active | – | Activity (Plasmodium berghei [7]): Active; MIC [8]: 20 µg/mL; MFC (Cryptococcus neoformans): 20 µg/mL; Activity (Plasmodium berghei [9]): Active; Activity (Plasmodium berghei [10]): Active; IC50 (Candida albicans [5]): Not Active
COc1cc(NC(C)CCCNC(=O)C[C@@H](N)C(=O)NCCCC(C)Nc2cc(OC)cc3cccnc23)c2ncccc2c1.Cl (stereo partly specified) | – | inactive | 31 µg/mL | 11.5 µg/mL | – | – | – | 7.25% | Non-toxic | inactive | – | 15 µg/mL | – | – | – | – | 120 µM | 15 µg/mL | – | 3.3 µg/mL | MIC (Staphylococcus aureus [1]): inactive; MIC [8]: 20 µg/mL
COc1cc(NC(C)CCCNCC(=O)NCCCC(C)Nc2cc(OC)cc3ccc(C(C)(C)C)nc23)c2nc(C(C)(C)C)ccc2c1.Cl.Cl (stereo unspecified) | – | inactive | 7.8 µg/mL | 2.9 µg/mL | – | – | – | 1.1% | Non-toxic | inactive | inactive | 15 µg/mL | 20 µg/mL | – | – | – | 75 µM | 15 µg/mL | – | 1.5 µg/mL | IC50 (Plasmodium falciparum [13]): 1.3 µg/mL
COc1cc(NC(C)CCCNC(=O)CC[C@H](N)C(=O)NCCCC(C)Nc2cc(OC)cc3ccc(C(C)(C)C)nc23)c2nc(C(C)(C)C)ccc2c1.Cl (stereo partly specified) | – | – | 10.7 µg/mL | 3.9 µg/mL | – | – | – | 3.3% | Non-toxic | inactive | inactive | 8.5 µg/mL | 20 µg/mL | – | – | – | > 1000 µM | – | inactive | 4.7 µg/mL | IC50 (Plasmodium falciparum [13]): 2.3 µg/mL; IC50 [3]: Not Active; MBC (Staphylococcus aureus [4]): 20 µg/mL
COc1cc(NC(C)CCCNC(=O)NC(CCCN)C(=O)NCCCC(C)Nc2cc(OC)cc3cccnc23)c2ncccc2c1 (single isomer, unassigned; 37) | inactive | – | – | – | inactive | – | – | – | – | – | – | – | – | inactive | inactive | inactive | – | – | inactive | – | –
COc1cc(NC(C)CCCN)c2ncccc2c1 (stereo unspecified) [PRIMAQUINE] | – | – | – | – | – | – | – | 10% | Non-toxic | – | – | – | – | – | – | – | > 1000 µM | – | inactive | – | Activity (Plasmodium berghei [7]): inactive; IC90 (Leishmania donovani): inactive
COc1cc(NC(C)CCCNC(=O)C[C@H](N)C(=O)NCCCC(C)Nc2cc(OC)cc3cccnc23)c2ncccc2c1.Cl (stereo partly specified) | inactive | inactive | 30 µg/mL | – | inactive | 7.5 µg/mL | 10 µg/mL | 5.4% | Non-toxic | inactive | inactive | 15 µg/mL | 20 µg/mL | inactive | inactive | inactive | 185 µM | 20 µg/mL | – | 4.76 µg/mL | MFC (Cryptococcus neoformans): 10 µg/mL; IC50 (Plasmodium falciparum [13]): 3.8 µg/mL; IC50 (Candida albicans [5]): Not Active
COc1cc(NC(C)CCCNC(=O)NC(CCCNC(=N)N)C(=O)NCCCC(C)Nc2cc(OC)cc3cccnc23)c2ncccc2c1 (single isomer, unassigned; 36) | inactive | – | – | – | inactive | – | – | – | – | – | – | – | – | inactive | inactive | inactive | – | – | Active | – | Activity (Plasmodium berghei [10]): inactive
COc1cc(NC(C)CCCNC(=O)C[C@H](N)C(=O)NCCCC(C)Nc2cc(OC)cc3ccc(C(C)(C)C)nc23)c2nc(C(C)(C)C)ccc2c1.Cl (stereo partly specified) | inactive | – | 33 µg/mL | 15 µg/mL | inactive | 10 µg/mL | 20 µg/mL | 1.55% | Non-toxic | inactive | inactive | 6.5 µg/mL | – | inactive | inactive | inactive | 140 µM | – | inactive | – | MFC (Cryptococcus neoformans): 20 µg/mL; IC50 [3]: Not Active; MBC (Staphylococcus aureus [4]): 20 µg/mL; IC50 (Plasmodium falciparum [12]): Not Active; IC50 (Candida albicans [5]): Not Active
CCCCCOc1c(OC)cc(NC(C)CCCNC(=S)NCCCC(C)Nc2cc(OC)c(OCCCCC)c3c(CC)ccnc23)c2nccc(CC)c12.Cl.Cl (stereo unspecified) | inactive | – | – | 40 µg/mL | inactive | 10 µg/mL | 20 µg/mL | 1.7% | Non-toxic | inactive | – | 3.5 µg/mL | 5 µg/mL | inactive | – | inactive | > 1000 µM | 15 µg/mL | – | – | MIC [8]: 20 µg/mL; IC90 (Leishmania donovani): inactive; MFC (Cryptococcus neoformans): 20 µg/mL; IC50 (Plasmodium falciparum [13]): 4.76 µg/mL; IC50 (Candida albicans [14]): 10 µg/mL; MIC (Candida albicans [14]): 20 µg/mL; MBC (Staphylococcus aureus [4]): 10 µg/mL; IC50 (Plasmodium falciparum [12]): Not Active
COc1cc(NC(C)CCCNC(=O)N[C@@H](CCCN)C(=O)NCCCC(C)Nc2cc(OC)cc3ccc(C(C)(C)C)nc23)c2nc(C(C)(C)C)ccc2c1.Cl (stereo partly specified) | inactive | – | 33 µg/mL | 18 µg/mL | inactive | 15 µg/mL | 20 µg/mL | 0.2% | Non-toxic | inactive | – | 6.5 µg/mL | 20 µg/mL | inactive | inactive | inactive | 152 µM | 15 µg/mL | – | 4 µg/mL | IC50 (Candida albicans [14]): 15 µg/mL; MBC (Staphylococcus aureus [4]): 20 µg/mL
COc1cc(NC(C)CCCNC(=O)NC(CCCN)C(=O)NCCCC(C)Nc2cc(OC)cc3cccnc23)c2ncccc2c1 (single isomer, unassigned; 40) | inactive | inactive | – | – | inactive | – | – | – | – | inactive | inactive | – | – | inactive | inactive | inactive | – | – | – | – | –
CCCCCOc1c(OC)cc(NC(C)CCCNC(=O)NCCCC(C)Nc2cc(OC)c(OCCCCC)c3c(CC)ccnc23)c2nccc(CC)c12.Cl.Cl (stereo unspecified) | – | inactive | 7 µg/mL | 3.5 µg/mL | – | – | – | 4.7% | Non-toxic | inactive | inactive | 8.5 µg/mL | 20 µg/mL | – | – | – | 80 µM | – | – | 1.7 µg/mL | IC50 (Plasmodium falciparum [13]): 1.3 µg/mL; IC50 [3]: Not Active
